From ChEMBL document CHEMBL5712070, “Discovery of a chemical probe for the L3MBTL3 methyllysine reader domain” (Nat Chem Biol, 2013)
Activity calls are given as the source filed them. The rule behind the calls is not given here.

Experiments:
[1] = molecular target: T1, Lethal(3)malignant brain tumor-like protein 3 (Homo sapiens, UniProt Q96JM7); test: Binding affinity to L3MBTL3 (unknown origin) by ITC assay
T1 sequence (Q96JM7 whole entry): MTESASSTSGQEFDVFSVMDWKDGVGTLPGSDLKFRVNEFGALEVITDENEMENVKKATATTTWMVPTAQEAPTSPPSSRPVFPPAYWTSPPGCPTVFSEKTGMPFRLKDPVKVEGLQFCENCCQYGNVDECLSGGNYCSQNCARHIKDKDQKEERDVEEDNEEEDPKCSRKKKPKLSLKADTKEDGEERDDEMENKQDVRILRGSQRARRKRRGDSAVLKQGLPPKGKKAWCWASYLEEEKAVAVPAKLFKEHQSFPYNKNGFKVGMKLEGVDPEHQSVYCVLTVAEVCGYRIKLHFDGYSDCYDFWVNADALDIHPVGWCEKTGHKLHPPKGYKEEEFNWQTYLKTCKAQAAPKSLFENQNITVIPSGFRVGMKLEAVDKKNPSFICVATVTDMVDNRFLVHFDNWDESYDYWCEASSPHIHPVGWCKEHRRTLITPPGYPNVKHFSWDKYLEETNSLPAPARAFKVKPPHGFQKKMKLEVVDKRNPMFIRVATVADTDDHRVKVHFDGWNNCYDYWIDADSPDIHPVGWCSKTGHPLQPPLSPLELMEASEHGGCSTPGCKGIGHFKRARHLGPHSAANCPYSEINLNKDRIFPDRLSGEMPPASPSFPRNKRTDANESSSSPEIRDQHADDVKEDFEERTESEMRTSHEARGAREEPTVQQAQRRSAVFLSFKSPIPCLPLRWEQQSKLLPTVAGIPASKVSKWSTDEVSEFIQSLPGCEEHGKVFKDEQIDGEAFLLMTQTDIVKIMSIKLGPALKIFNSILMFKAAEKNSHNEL

[2] = molecular target: T2, Lethal(3)malignant brain tumor-like protein 3 (Homo sapiens) (UniProt Q96JM7); test: Binding affinity to flag-tagged full length L3MBTL3 (unknown origin) expressed in HEK293 cell lysates at 5 nmol by; format: subcellular
T2 sequence (whole entry): T1 sequence (Q96JM7 whole entry)

[3] = molecular target: T2, Lethal(3)malignant brain tumor-like protein 3 (Homo sapiens); test: Binding affinity to GFP-tagged full length L3MBTL3 (unknown origin) expressed in HEK293 cells assessed as co-localization with full length L3MBTL3; format: cell-based
[4] = molecular target: T2, Lethal(3)malignant brain tumor-like protein 3 (Homo sapiens); test: Binding affinity to GFP-tagged full length L3MBTL3 (unknown origin) expressed in HEK293 cells assessed as increase in protein mobility; format: cell-based
[5] = molecular target: T2, Lethal(3)malignant brain tumor-like protein 3 (Homo sapiens); test: Inhibition of GFP-tagged full length L3MBTL3 (unknown origin) expressed in HEK293 cells assessed as disruption of foci formation by immunofluorescence assay; format: cell-based
Method in brief: (§1)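 HEK293 cells seeded on coverslips, transfected 16–24 h after seeding with GFP-3MBT or GFP-FLMBT for 48 h; compounds at indicated concentrations for at least 24 h; Hoechst 33342 stain before spinning-disk confocal imaging; foci quantified by % GFP intensity function.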

[6] = molecular target: T1, Lethal(3)malignant brain tumor-like protein 3; test: Inhibition of L3MBTL3 (unknown origin) using H4K20me2 peptide by Alpha-Screen methylated histone peptide competition assay
[7] = Cytotoxicity in HEK293T/17 cells assessed as effect on cell viability up to 100 uM incubated for 24 hrs by CellTiter-Glo luminescent cell viability assay; format: toxicity, cell-based; conditions: human, hek293t/17, 24 h
[8] = molecular target: T2, Lethal(3)malignant brain tumor-like protein 3 (Homo sapiens); test: Inhibition of GFP-3MBT tagged L3MBTL3 (unknown origin) expressed in HEK293 cells assessed as reduction in recovery of fluorescence intensity up to 0.1 mM measured up to 60 secs by FRAP assay; format: cell-based; conditions: time <= 60.0 sec
Method in brief: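 FRAP: HEK293 cells transfected with GFP-3MBT; inhibitor treatment 3–6 h; 488 nm laser bleaching then image acquisition every 2 s on laser scanning confocal microscope. Recovery fitted exponentially from 8–10 nuclei per condition; water as control; experiment repeated 3 independent times.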

[9] = molecular target: T2, Lethal(3)malignant brain tumor-like protein 3 (Homo sapiens); test: Inhibition of GFP-3MBT tagged L3MBTL3 (unknown origin) expressed in HEK293 cells assessed as disruption of foci formation at 100 uM by immunofluorescence assay; format: cell-based; method in brief: as §1
[10] = molecular target: T2, Lethal(3)malignant brain tumor-like protein 3 (Homo sapiens); test: Binding affinity to GFP-3MBT tagged L3MBTL3 (unknown origin) assessed as protein half life at 1 uM
[11] = molecular target: T1, Lethal(3)malignant brain tumor-like protein 3; test: Binding affinity to GFP-3MBT tagged L3MBTL3 (unknown origin) assessed as diffusion coefficient at 1 uM (reference value: 0.1272 um2/s)
[12] = molecular target: T1, Lethal(3)malignant brain tumor-like protein 3; test: Binding affinity to GFP-tagged full length L3MBTL3 (unknown origin) assessed as diffusion coefficient at 1 uM (reference value: 0.037549815 um2/s)

SMILES	Kd [1] [µM]	Activity [2]	Activity [3]	Activity [4]	inhibition [5]	IC50 [6] [µM]	Activity [7]	inhibition [8]	inhibition [9]	T1/2 [10] [s]	Diffusion coefficient [11] [um2/s]	Diffusion coefficient [12] [um2/s]
O=C(CCCC[C@@H]1SC[C@@H]2NC(=O)N[C@@H]21)NCCOCCOCCOCCOCCOCCOCCOCCOCCOCCOCCOCCNC(=O)c1ccc(Nc2cc(C(=O)N3CCC(N4CCCC4)CC3)ccc2C(=O)N2CCC(N3CCCC3)CC2)cc1	0.35	Active										
CCN1C(=O)\C(=C/C=C/C=C2/N(CCC(=O)OCOC(C)=O)c3ccc(C(=O)OCOC(C)=O)cc3C2(C)C)C(=O)N(CCC(=O)NCCCCCCNC(=O)c2ccc(Nc3cc(C(=O)N4CCC(N5CCCC5)CC4)ccc3C(=O)N3CCC(N4CCCC4)CC3)cc2)C1=O			Active	Active	inactive							
O=C(c1ccc(C(=O)N2CCC(N3CCCCC3)CC2)cc1)N1CCC(N2CCCCC2)CC1	> 150					> 10	Non-Toxic	inactive	inactive	8.2	0.124	0.036
